Bioassay records deposited in PubChem BioAssay by several laboratories.
XBP1 UPR activ: adaptive UPR (XBP1) activation. CHO-XBP1 luciferase reporter, IRE1-XBP1 UPR activation, luminescence; percent of tunicamycin response, DMSO as zero. activation, % at 20 µM. actives 0.33% (n = 330,000). AID 463104;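 active = versus positive control, 20 µM dose yields 30% or more activation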;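 note: 100% = tunicamycin at 10 µg/mL and 0% = DMSO only wells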
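Material: CHO cell line with stable XBP1 luciferase reporter; schedule: 16-18 h cell attachment at 37 °C, then 6 h compound exposure; signal: glow luminescence from Steady-Glo reagent; medium: serum-containing F12 medium, 10% FBS; benchmarks: tunicamycin 10 µg/mL and vehicle-only wells; read-out: percent activation relative to tunicamycin reference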
CHOP inh: inhibitors of CHOP induction in ER stress response; actives 3.8% (n = 220,000); CHO-K1 CHOP-promoter luciferase, tunicamycin-induced, 15-18 h; inhibition, % at 10 µM; AID 2732;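 active = compounds that reduced the stress-induced luciferase reporter signal by more than about 70% of percent inhibition, limit read from the data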;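 note: 0% = tunicamycin plus vehicle and 100% = wells without tunicamycin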
CHOP UPR activ: apoptotic UPR (CHOP) activation. CHO-CHOP luciferase reporter, luminescence; percent of tunicamycin response over DMSO baseline. activation, % at 10 µM. actives 0.34% (n = 330,000);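 active = at 10 µM dose, activation of 40% or more, normalized to positive control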;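 note: 100% = tunicamycin at 10 µg/mL and 0% = DMSO alone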
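measured by = luciferase luminescence | assay system = CHO-CHOP cells, stable luciferase reporter of PERK-eIF2a-CHOP signalling | amount = 500 reporter cells seeded per well | timing = 6 h compound exposure at 37 °C after overnight seeding | controls = positive tunicamycin 10 µg/mL, negative DMSO alone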
A1 inh: inhibitors of the anti-apoptotic protein A1, read as caspase activation | MEF A1-2A-BIM cells, Caspase-Glo 3/7 luminescence, 3 h; percent of clofoctol response, vehicle zero | caspase activation, % (test concentration not listed) | actives 0.066% (n = 330,000) | AID 2462;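 active = over half of replicate activation scores above 10%, or exactly half above 10 with the replicate mean above 10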
XBP1 UPR conf: adaptive UPR (XBP1) activation, confirmed | shares compounds with XBP1 UPR activ | CHO-XBP1 IRE1-XBP1 luciferase reporter, luminescence | activation, % at 20 µM | actives 63% (n = 1,000) | AID 485299;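 active = reporter signal at least 30% of the positive control's activation in two or more of four replicate wells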;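 note: plate controls were DMSO negative control for no effect and tunicamycin 10 µg/mL positive control for full effect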
Active calls of the source: *. This is one part of a sample in which hits are shown more often than they occur.

Screening COc1cccc(/C=N/n2c(-c3ccco3)nc3ccccc3c2=O)c1 returned XBP1 UPR activ 2.0, CHOP inh -27.6, CHOP UPR activ 2.0 and A1 inh -1.0.
CC1CC(C)CN(CCCNC(=O)CN2C(=O)c3cccnc3Oc3ccc(Cl)cc32)C1 (stereo not given) was read as XBP1 UPR activ -5.1, CHOP UPR activ -1.5 and A1 inh 2.5.
`COc1ccc(C(CCNC(C)c2ccccc2)c2ccc(F)cc2)cc1` (stereo not given) gave XBP1 UPR activ 45.5*, CHOP inh 15.0, CHOP UPR activ 1.7, A1 inh 1.3 and XBP1 UPR conf 63.2*.
COc1cc2c(cc1OC)[C@@H](NC(=O)c1ccc(C(F)(F)F)cc1)[C@H](OCc1ccccc1)C2 was read as XBP1 UPR activ 36.3*, CHOP UPR activ 0.8 and XBP1 UPR conf 17.9.
Screening C[C@@H]1CN(Cc2cn(C)nc2-c2cccc(Cl)c2)C[C@H](C)O1 returned XBP1 UPR activ -0.9, CHOP inh 28.6, CHOP UPR activ -1.1 and A1 inh 0.0.
Screening N#Cc1nc(COc2ccc(F)cc2)oc1N1CCN(Cc2ccccc2)CC1 returned XBP1 UPR activ -2.4, CHOP inh 57.5, CHOP UPR activ -0.1 and A1 inh 1.5.
Screening COc1ccc(CC(=O)N2CCN(c3ccccn3)CC2)cc1OC returned XBP1 UPR activ -2.3, CHOP inh -1.4, CHOP UPR activ -0.8 and A1 inh 0.0.
Screening O=C(COC(=O)CSc1ccc(F)cc1)NCCCc1ccccc1 returned XBP1 UPR activ 44.0*, CHOP UPR activ -0.2, A1 inh 0.5 and XBP1 UPR conf 0.4.
COc1cc(OC)c(/C=N/NC(=O)c2ccncc2)cc1Br was read as XBP1 UPR activ -1.2, CHOP inh 9.7, CHOP UPR activ -0.5 and A1 inh 1.3.
O=[N+]([O-])c1cc2c(cc1/C=N\NS(=O)(=O)c1ccccc1)OCO2 was read as XBP1 UPR activ -1.8, CHOP inh 41.8, CHOP UPR activ 2.7 and A1 inh 0.0.
Cc1ccc(C2=Nc3ccc(Br)cc3C(c3ccncc3)=NN2)cc1 was read as XBP1 UPR activ 36.9*, CHOP inh 31.2, CHOP UPR activ 3.6, A1 inh -0.4 and XBP1 UPR conf 45.1*.
Screening CCCNC(=O)/C(C#N)=C1\N=C(NC(=O)c2cccs2)c2ccccc21 returned XBP1 UPR activ 44.8*, CHOP UPR activ 1.0, A1 inh 0.8 and XBP1 UPR conf 65.6*.
For Cc1cc(N2CCN(C)CC2)ccc1NC(=O)c1c2c(nc3ccccc13)CCN(Cc1ccccc1)C2 the results were XBP1 UPR activ 41.5*, CHOP inh -39.9, CHOP UPR activ 15.1, A1 inh 0.5 and XBP1 UPR conf 11.9.
CCc1c(C)nc(Nc2nc(C)c3cc(OC)ccc3n2)[nH]c1=O was read as XBP1 UPR activ 12.6, CHOP inh 13.6, CHOP UPR activ 1.9 and A1 inh -0.9.
`C[C@@H](N)C(=O)NC[C@H]1CC[C@H](C(=O)N[C@@H](Cc2ccccc2)C(=O)O)CC1` gave XBP1 UPR activ -1.5, CHOP UPR activ 0.7 and A1 inh -0.3.
`CCCOC(=O)Cn1cnc2scc(-c3ccc(OC)cc3)c2c1=O` gave XBP1 UPR activ -3.3, CHOP UPR activ -0.4 and A1 inh 0.3.
COc1cc(C(=O)Nc2cc(-c3nc4cc(C)ccc4o3)ccc2C)cc(OC)c1OC was read as XBP1 UPR activ 130.6*, CHOP inh 34.0, CHOP UPR activ 19.0, A1 inh 0.1 and XBP1 UPR conf 95.7*.
Screening Cc1ccc(C(=O)NC(C)c2nnc(SCC(=O)NC3CCCC3)n2C)cc1 (stereo not given) returned XBP1 UPR activ -4.0, CHOP UPR activ -0.7 and A1 inh 0.0.
Screening Cc1c(-c2ccc(/C=N/NC(=O)C(=O)Nc3ccccc3F)o2)cccc1[N+](=O)[O-] returned XBP1 UPR activ 73.0*, CHOP inh -9.2, CHOP UPR activ 18.0, A1 inh -0.3 and XBP1 UPR conf 7.3.
For CCC1(CC)Cc2ccccc2-c2nc(NCCO)[nH]c(=O)c21 the results were XBP1 UPR activ -2.1, CHOP inh 15.0, CHOP UPR activ -0.1 and A1 inh 0.4.
O=C(c1ccc(Br)cc1)c1cc([N+](=O)[O-])ccc1N1CCCCC1 was read as XBP1 UPR activ 31.7*, CHOP inh -14.8, CHOP UPR activ 0.9, A1 inh 1.5 and XBP1 UPR conf 18.3.
Screening CCOC(=O)c1c(NC(=O)/C=C/C(=O)O)sc(C)c1-c1ccc(C(C)(C)C)cc1 returned XBP1 UPR activ 47.1*, CHOP inh 38.6, CHOP UPR activ 18.9, A1 inh 0.3 and XBP1 UPR conf 46.9*.
`Cc1cc(C)c2c(c1)/C(=N\N=c1\sc3ccccc3n1C)C(=O)N2` gave XBP1 UPR activ 30.5*, CHOP inh 68.8, CHOP UPR activ 17.6, A1 inh 0.0 and XBP1 UPR conf 28.1.
COc1cc(-c2noc(C)c2/C=C/c2ccc(OC(C)=O)cc2)cc(OC)c1OC was read as XBP1 UPR activ 31.9*, CHOP UPR activ 2.8, A1 inh 1.3 and XBP1 UPR conf 32.2*.
Screening COc1cc2c(c(OC)c1CC=C(C)C)C[C@H](c1ccc(O)cc1O)CO2 returned XBP1 UPR activ -5.9, CHOP UPR activ -1.1 and A1 inh -0.4.
Screening COc1ccc(C(=O)NC(=S)NNC(=O)[C@H]2C[C@@H]2c2ccccc2)cc1OC returned XBP1 UPR activ 64.6*, CHOP inh 34.2, CHOP UPR activ 1.4, A1 inh 1.0 and XBP1 UPR conf 14.1.
CC(NCC(O)COCCC12CC3CC(CC(C3)C1)C2)c1ccccc1 (stereo not given) was read as XBP1 UPR activ 50.5*, CHOP inh 58.2, CHOP UPR activ 0.5, A1 inh -0.2 and XBP1 UPR conf 50.6*.
COc1ccc(C(=O)/C=C/c2ccc(O)cc2)c(O)c1C/C=C(\C)CCC=C(C)C was read as XBP1 UPR activ 82.6*, CHOP UPR activ 11.3 and XBP1 UPR conf 31.3*.
`O=C(Oc1ccc2c(c1)OCO2)c1cc2c(s1)CCC2` gave XBP1 UPR activ 36.7*, CHOP UPR activ 35.2, A1 inh -2.0 and XBP1 UPR conf 9.2.
`CC1(C)C[C@H](O)[C@]2(CO)[C@H](O)C[C@]3(C)C(=CCC4[C@@]5(C)CC[C@H](O)C(C)(C)C5CC[C@]43C)[C@@H]2C1` (stereo not given in full) gave XBP1 UPR activ 145.8*, CHOP UPR activ 38.7, A1 inh 13.7* and XBP1 UPR conf 73.0*.
